Measurements published in article PMC4387010 (Nuclear medicine and biology, 2014).
Read-outs that look alike come from different tables or passages of the source.

Columns and labels:
[1] = previously studied radioiodinated α7-nAChR radioligand; cited from earlier work
α7-nAChR [2] = target: α7-nAChR (Mus musculus, UniProt P49582); assay: Blockade of [^125I]iodo-ASEM binding in CD-1 mouse brain by s.c. blockers; assay type: in vivo, CD-1 mice; settings: for inhibition of [^125I]iodo-ASEM binding by blocker: SSR180711 2 mg/kg s.c., 180 min post-injection; for reduction of [^125I]iodo-ASEM accumulation in mouse brain by blocker: CB, Hipp, Ctx, Coll, 180 min, P > 0.05 vs vehicle
α7-nAChR (Mus musculus, UniProt P49582), sequence (P49582 23-502): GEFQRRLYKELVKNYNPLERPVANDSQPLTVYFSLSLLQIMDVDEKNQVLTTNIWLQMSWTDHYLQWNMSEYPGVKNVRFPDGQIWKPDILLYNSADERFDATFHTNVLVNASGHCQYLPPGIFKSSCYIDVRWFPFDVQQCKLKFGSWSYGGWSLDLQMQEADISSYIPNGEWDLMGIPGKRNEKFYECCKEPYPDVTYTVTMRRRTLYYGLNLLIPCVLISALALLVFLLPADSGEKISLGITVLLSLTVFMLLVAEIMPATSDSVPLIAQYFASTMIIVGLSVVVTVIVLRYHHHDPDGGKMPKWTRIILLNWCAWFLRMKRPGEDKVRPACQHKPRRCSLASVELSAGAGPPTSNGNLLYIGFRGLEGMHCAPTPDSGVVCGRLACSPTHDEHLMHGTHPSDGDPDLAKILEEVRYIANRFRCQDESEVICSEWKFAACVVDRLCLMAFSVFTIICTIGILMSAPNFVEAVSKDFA

α7-nAChR [3] = target: α7-nAChR (Rattus norvegicus, UniProt Q05941); assay type: binding
α7-nAChR (Rattus norvegicus, UniProt Q05941), sequence (Q05941 23-502): as the sequence (P49582 23-502) above, with T402A counted along it

α4β2-nAChR = α4β2-nAChR (Homo sapiens, UniProt P17787+P43681); assay type: binding; settings: for α7-nAChR Binding selectivity α7/α4β2: ratio of Ki values
α4β2-nAChR, sequence (P17787 26-502): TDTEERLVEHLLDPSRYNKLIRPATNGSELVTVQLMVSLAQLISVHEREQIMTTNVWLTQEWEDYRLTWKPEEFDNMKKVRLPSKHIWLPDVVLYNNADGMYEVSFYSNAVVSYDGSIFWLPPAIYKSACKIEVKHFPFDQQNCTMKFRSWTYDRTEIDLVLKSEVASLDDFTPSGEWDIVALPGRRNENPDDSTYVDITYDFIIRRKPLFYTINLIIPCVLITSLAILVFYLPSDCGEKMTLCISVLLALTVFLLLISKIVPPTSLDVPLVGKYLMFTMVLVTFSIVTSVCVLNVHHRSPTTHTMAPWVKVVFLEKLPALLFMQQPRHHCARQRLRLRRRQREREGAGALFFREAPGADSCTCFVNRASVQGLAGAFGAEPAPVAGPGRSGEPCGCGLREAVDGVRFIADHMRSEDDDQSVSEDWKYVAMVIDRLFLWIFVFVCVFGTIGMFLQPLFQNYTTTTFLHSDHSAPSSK
α4β2-nAChR, sequence (P43681 29-627): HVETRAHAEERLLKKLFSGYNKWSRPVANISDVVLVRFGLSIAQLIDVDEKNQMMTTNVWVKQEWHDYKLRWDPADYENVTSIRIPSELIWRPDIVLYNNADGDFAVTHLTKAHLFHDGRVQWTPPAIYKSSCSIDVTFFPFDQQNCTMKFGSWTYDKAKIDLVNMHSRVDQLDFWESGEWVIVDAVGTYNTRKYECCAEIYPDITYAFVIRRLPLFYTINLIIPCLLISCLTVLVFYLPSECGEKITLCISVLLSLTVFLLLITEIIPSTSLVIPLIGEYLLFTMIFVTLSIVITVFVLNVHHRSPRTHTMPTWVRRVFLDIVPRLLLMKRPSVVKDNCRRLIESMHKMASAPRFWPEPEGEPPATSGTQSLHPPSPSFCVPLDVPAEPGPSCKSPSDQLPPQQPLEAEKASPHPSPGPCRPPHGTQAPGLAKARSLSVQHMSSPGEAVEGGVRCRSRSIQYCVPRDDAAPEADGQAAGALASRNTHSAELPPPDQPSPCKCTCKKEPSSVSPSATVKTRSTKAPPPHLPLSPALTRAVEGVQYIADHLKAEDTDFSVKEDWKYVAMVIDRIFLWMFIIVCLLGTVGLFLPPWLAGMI

[4] = Regional brain distribution; assay type: in vivo, CD-1 mice; settings: for Regional brain distribution: i.v., mean ± SD (n=3)
Method in brief: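 Male CD-1 mice (25–30 g) got the radioiodinated test compound by lateral tail vein: 3 μCi, specific radioactivity 1600 mCi/μmol, in 0.2 mL saline. Mice were killed by cervical dislocation at various times (three per time point). Brains were dissected on ice, and regions were weighed and γ-counted alongside injectate standards. Uptake was expressed as %ID/g tissue.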

α3β4-nAChR = α3β4-nAChR (Homo sapiens, UniProt P30926+P32297); assay type: binding
α3β4-nAChR, sequence (P32297 32-505): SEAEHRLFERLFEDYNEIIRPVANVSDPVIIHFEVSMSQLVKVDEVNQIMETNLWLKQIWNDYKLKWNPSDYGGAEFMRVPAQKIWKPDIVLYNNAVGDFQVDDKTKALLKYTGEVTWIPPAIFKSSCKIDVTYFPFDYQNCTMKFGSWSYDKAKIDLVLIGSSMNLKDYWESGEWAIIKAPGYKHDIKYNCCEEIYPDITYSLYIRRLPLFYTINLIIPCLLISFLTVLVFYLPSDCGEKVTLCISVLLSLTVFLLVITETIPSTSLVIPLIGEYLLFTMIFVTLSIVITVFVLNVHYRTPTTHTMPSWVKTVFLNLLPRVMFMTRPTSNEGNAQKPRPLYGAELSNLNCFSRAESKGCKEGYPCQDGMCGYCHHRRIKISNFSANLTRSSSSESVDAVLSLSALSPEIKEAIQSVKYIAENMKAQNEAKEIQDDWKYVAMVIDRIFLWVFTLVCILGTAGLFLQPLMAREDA
α3β4-nAChR, sequence (P30926 22-498): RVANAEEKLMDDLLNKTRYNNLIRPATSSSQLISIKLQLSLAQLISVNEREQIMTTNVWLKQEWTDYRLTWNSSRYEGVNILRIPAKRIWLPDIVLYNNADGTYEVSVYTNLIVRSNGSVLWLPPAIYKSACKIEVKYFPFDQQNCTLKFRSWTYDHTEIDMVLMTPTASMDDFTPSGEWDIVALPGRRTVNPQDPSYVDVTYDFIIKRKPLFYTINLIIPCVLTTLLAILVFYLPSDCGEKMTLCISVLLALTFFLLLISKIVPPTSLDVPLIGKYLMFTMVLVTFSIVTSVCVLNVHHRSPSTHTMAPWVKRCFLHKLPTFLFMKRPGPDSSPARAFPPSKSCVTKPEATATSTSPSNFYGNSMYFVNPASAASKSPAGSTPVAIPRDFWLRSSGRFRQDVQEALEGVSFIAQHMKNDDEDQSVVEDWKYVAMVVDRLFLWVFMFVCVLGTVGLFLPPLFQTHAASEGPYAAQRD

[125I]c1occc1-c1cnc2c(c1)C[C@@]1(CN3CCC1CC3)O2 [(1S,2R,4S)-5′-(2-[^125I]iodofuran-3-yl)-3′H-4-azaspiro[bicyclo[2.2.2]octane-2,2′-furo[2,3-b]pyridine]]
colliculus to cerebellum ratio [1]: ~ 2.5

O=C(Oc1ccc(Br)cc1)N1CCN2CCC1CC2 [SSR180711]
inhibition of [^125I]iodo-ASEM binding by blocker (α7-nAChR [2]; cerebellum, P = 0.27): the blockade was negligible | inhibition of [^125I]iodo-ASEM binding by blocker (α7-nAChR [2]; superior and inferior colliculi and hippocampus, P < 0.01): significantly inhibited

O=S1(=O)c2cc(N3CCN4CCC3CC4)ccc2-c2cccc([125I])c21 [[^125I]iodo-ASEM, 3-(1,4-Diazabicyclo[3.2.2]nonan-4-yl)-6-[^125I]iododibenzo[b,d]thiophene 5,5-dioxide]
Ki (α7-nAChR [3]): 0.5 nM | α7-nAChR Binding selectivity α7/α4β2 (α4β2-nAChR): 3,414 | Regional brain distribution ([4]; Cerebellum, 5 min): 4.25±0.42 %ID/g tissue | Regional brain distribution ([4]; Cerebellum, 20 min): 5.20±2.08 %ID/g tissue | Regional brain distribution ([4]; Cerebellum, 60 min): 2.56±0.35 %ID/g tissue | Regional brain distribution ([4]; Cerebellum, 120 min): 1.41±0.08 %ID/g tissue | Regional brain distribution ([4]; Cerebellum, 180 min): 0.76±0.15 %ID/g tissue | Regional brain distribution ([4]; Cerebellum, 240 min): 0.38±0.05 %ID/g tissue | Regional brain distribution ([4]; Cerebellum, 360 min): 0.21±0.04 %ID/g tissue | Regional brain distribution ([4]; Cortex, 5 min): 4.78±0.47 %ID/g tissue | Regional brain distribution ([4]; Cortex, 20 min): 6.25±0.28 %ID/g tissue | Regional brain distribution ([4]; Cortex, 60 min): 6.50±0.57 %ID/g tissue | Regional brain distribution ([4]; Cortex, 120 min): 4.29±0.42 %ID/g tissue | Regional brain distribution ([4]; Cortex, 180 min): 2.74±0.55 %ID/g tissue | Regional brain distribution ([4]; Cortex, 240 min): 1.40±0.06 %ID/g tissue | Regional brain distribution ([4]; Cortex, 360 min): 0.72±0.12 %ID/g tissue | Regional brain distribution ([4]; Hippocampus, 5 min): 3.63±0.40 %ID/g tissue | Regional brain distribution ([4]; Hippocampus, 20 min): 5.09±0.86 %ID/g tissue | Regional brain distribution ([4]; Hippocampus, 60 min): 4.40±0.12 %ID/g tissue | Regional brain distribution ([4]; Hippocampus, 120 min): 3.40±2.03 %ID/g tissue | Regional brain distribution ([4]; Hippocampus, 180 min): 2.66±0.58 %ID/g tissue | Regional brain distribution ([4]; Hippocampus, 240 min): 1.70±0.28 %ID/g tissue | Regional brain distribution ([4]; Hippocampus, 360 min): 0.97±0.12 %ID/g tissue | Regional brain distribution ([4]; Rest of brain, 5 min): 3.89±0.42 %ID/g tissue | Regional brain distribution ([4]; Rest of brain, 20 min): 4.90±0.24 %ID/g tissue | Regional brain distribution ([4]; Rest of brain, 60 min): 4.60±0.18 %ID/g tissue | Regional brain distribution ([4]; Rest of brain, 120 min): 3.24±0.26 %ID/g tissue | Regional brain distribution ([4]; Rest of brain, 180 min): 2.09±0.40 %ID/g tissue | Regional brain distribution ([4]; Rest of brain, 360 min): 0.57±0.05 %ID/g tissue | Regional brain distribution ([4]; Superior & inferior Colliculi, 5 min): 4.09±0.71 %ID/g tissue | Regional brain distribution ([4]; Superior & inferior Colliculi, 20 min): 5.50±0.51 %ID/g tissue | Regional brain distribution ([4]; Superior & inferior Colliculi, 60 min): 5.14±0.20 %ID/g tissue | Regional brain distribution ([4]; Superior & inferior Colliculi, 120 min): 4.37±0.57 %ID/g tissue | Regional brain distribution ([4]; Superior & inferior Colliculi, 180 min): 3.16±0.75 %ID/g tissue | Regional brain distribution ([4]; Superior & inferior Colliculi, 240 min): 1.50±0.28 %ID/g tissue | Regional brain distribution ([4]; Superior & inferior Colliculi, 360 min): 0.87±0.08 %ID/g tissue | colliculus to cerebellum ratio, maximum ([4]; at 180 min post-injection, CD-1 mice): 4.2

O=c1cccc2n1C[C@@H]1CNC[C@H]2C1 [cytisine]
reduction of [^125I]iodo-ASEM accumulation in mouse brain by blocker (α7-nAChR [2]; cytisine 0.5 mg/kg s.c.): neither cytisine nor ondansetron reduced

O=S1(=O)c2cc(N3CCN4CCC3CC4)ccc2-c2cccc(I)c21 [iodo-ASEM]
Ki (α7-nAChR [3]; α7 (rat), HEK-293 membranes, [^3H]epibatidine, mean ± SEM (n=3)): 0.5 ± 0.2 nM | α7-nAChR Binding selectivity α7/α3β4 (α3β4-nAChR; ratio of Ki values): α7/α3β4 = 90 | Ki (α3β4-nAChR; α3β4 (human), HEK-293 membranes, [^3H]epibatidine, mean ± SEM (n=3)): 45 ± 8 nM | α7-nAChR Binding selectivity α7/α4β2 (α4β2-nAChR): α7/α4β2 = 3,414 | Ki (α4β2-nAChR; α4β2 (human), HEK-293 membranes, [^3H]epibatidine, mean ± SEM (n=3)): 1710 ± 373 nM

Cc1nccn1CC1CCc2c(c3ccccc3n2C)C1=O (centres unmarked) [ondansetron]
reduction of [^125I]iodo-ASEM accumulation in mouse brain by blocker (α7-nAChR [2]; ondansetron 2 mg/kg s.c.): neither cytisine nor ondansetron reduced
